Source: PubChem BioAssay (several laboratories)
FLuc act counter: FLuc activators, initial screening, artefact control for FLuc-dependent activation tests, biochemical, ATPlite luminescence; ATPlite luciferase biochemical, 10 min; 0 = ATP-free wells, 1 = DMSO control; activation factor at 10 µM; 200,000 tested, under 10 active; AID 1027, 2008; Luciferin 4-monooxygenase (Photinus pyralis), P08659;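 active = luciferase activation factor, scaled between plate controls, of at least 2 with compound at 10 µM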
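test system = cell-free luciferase reagent | medium = PBS as buffer for the ATP substrate | dosing = test compounds dosed from 2 mM stocks in 100% DMSO | incubation = 10 min at ambient temperature | detection = luminescence measurement of luciferase light output | benchmarks = low control with PBS replacing ATP, high control enzyme plus ATP without compound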
TRAIL sens C8: viability loss with TRAIL in NB7+C8 cells, primary screen, TRAIL sensitizer project, cell-based, ATPlite luminescence; inhibition (viability loss, TRAIL sensitization), % at 10 µM; 360,000 compounds, 1% hits; AID 624354, 2012;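 active = compounds causing at least 50% loss of cell viability in the single-dose screen, relative to plate controls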
PKD1 inh: inhibitors of human PKD1 kinase, biochemical, fluorescence polarization. PKD1 kinase fluorescence polarization assay. Serine/threonine-protein kinase D1 (Homo sapiens), Q15139. inhibition, % (test concentration not listed). 200,000 compounds, 0.056% hits. AID 797, 2007; in the data active = inhibition above about 50%
PPC-1+TRAIL kill: compounds killing PPC-1 cancer cells with TRAIL present, primary screen, TRAIL potentiator project, ATPLite luminescence, uHTS; cell killing (% activity), % at 4 µM or 5 µM; PPC-1 cells + TRAIL, ATPLite viability luminescence; 220,000 compounds, 0.41% hits;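 active = cell killing above 50% in the first pass at 4 µM, then a duplicate retest at 5 µM averaging 50% or more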;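 note: plate controls were cells with TRAIL plus DMSO for no effect and medium-only wells lacking cells for full effect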
FLuc inhib CS: firefly luciferase enzyme inhibitors, primary screen, artefact control for luciferase-based inhibitor screens, biochemical, luminescence, ATPLite; AID 1006, 2008; inhibition, % at 10 µM; 10 min; 200,000 compounds, 1.5% hits;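 active = inhibition above about 50% when tested at 10 µM, limit read from the data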
Wee1 stabilizer: Wee1 degradation inhibitors, primary screen, cell-based, HeLa, Wee1K328M-luciferase, luminescence. Wee1-like protein kinase (Homo sapiens), P30291. HeLa Luc-Wee1K328M stability; 100% = proteasome inhibitor MG132 effect. reporter increase, % at 5 µM. 220,000 compounds, 1.2% hits. AID 1321, 2008;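 active = activation above the mean of all tested compounds plus 3 SD, set per screening run, cut at about 8.8% in these data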;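 note: cells exposed to compound for 20 h before luminescence read; 0% = DMSO alone and 100% = MG132 at 30 µM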
Target sequence (P30291 whole entry K328M): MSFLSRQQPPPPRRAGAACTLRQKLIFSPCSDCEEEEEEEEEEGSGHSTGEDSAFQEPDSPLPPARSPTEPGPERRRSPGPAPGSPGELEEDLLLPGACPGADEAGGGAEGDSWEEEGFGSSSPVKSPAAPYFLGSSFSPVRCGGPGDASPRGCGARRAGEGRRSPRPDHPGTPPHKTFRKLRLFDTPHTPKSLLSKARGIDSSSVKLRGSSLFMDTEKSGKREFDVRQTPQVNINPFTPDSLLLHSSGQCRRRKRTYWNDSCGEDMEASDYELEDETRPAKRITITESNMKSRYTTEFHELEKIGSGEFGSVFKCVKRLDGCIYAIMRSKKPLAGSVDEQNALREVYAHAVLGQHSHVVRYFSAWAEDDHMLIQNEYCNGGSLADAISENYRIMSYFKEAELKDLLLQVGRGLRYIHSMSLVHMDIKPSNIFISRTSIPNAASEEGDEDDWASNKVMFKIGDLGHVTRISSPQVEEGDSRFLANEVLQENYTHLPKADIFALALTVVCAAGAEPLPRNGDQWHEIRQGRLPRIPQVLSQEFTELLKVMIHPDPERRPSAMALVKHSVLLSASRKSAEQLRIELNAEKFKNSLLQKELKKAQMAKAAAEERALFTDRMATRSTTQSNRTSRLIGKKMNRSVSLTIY
Wee1 stab conf: Wee1 degradation inhibitors, confirmation, cell-based, HeLa, Wee1K328M-luciferase, luminescence, triplicate | shares compounds with Wee1 stabilizer | HeLa Luc-Wee1K328M degradation; vehicle 0%, proteasome-blocked wells 100% | activation, % at 5 µM | 1,100 compounds, 4% hits; in the data active = activation above about 8.9%
Numbers without * were called inactive; x = not tested or not shown. Only some compounds are listed: those with a hit (about 2.2% of all), similar ones and a draw of the others.

SMILES | FLuc act counter | TRAIL sens C8 | PKD1 inh | PPC-1+TRAIL kill | FLuc inhib CS | Wee1 stabilizer | Wee1 stab conf
O=C(NCc1ccccc1)C(c1cccc2ccccc12)n1c(=O)c(-c2ccccc2)nc2ccccc21 (stereo not given) | x | -8 | x | x | x | x | x
COC(=O)c1cccc(Nc2ncnc3sccc23)c1 | 0.9 | 9 | 9 | 8 | 6 | 14* | 0
Cc1noc(/C=C/Nc2ccc(F)cc2F)c1[N+](=O)[O-] | 1 | 3 | 0 | 3 | 1 | 6 | x
Cc1ccn(CC(=O)N2CCCC(N3CCN(c4ccccc4F)CC3)C2)n1 (stereo not given) | x | 9 | x | x | x | x | x
O=S1(=O)[C@H]2C[C@H](CO)O[C@@]2(CO)CN1Cc1ccc(-c2ccc(F)cc2)cc1 | x | 1 | x | x | x | x | x
N#Cc1c(Cl)cccc1N1CCC(C(N)=O)CC1 | x | 0 | x | 43 | x | -1 | x
Cc1onc(-c2ccccc2)c1C(=O)N1CCN(C)CC1 | 1 | -2 | -7 | 20 | -5 | 17* | -1
Cc1cccc(-n2c(=S)[nH]c3nc4c(cc3c2=O)COC(C)(C)C4)c1 | x | -10 | x | 0 | x | 18* | -1
Cc1ccc(NS(=O)(=O)c2ccc(NS(=O)(=O)c3cccs3)cc2)cc1 | 1 | 12 | 5 | 35 | -5 | 11* | 0
Nc1nnc(-c2cccc([N+](=O)[O-])c2)o1 | x | 1 | x | 17 | x | 11* | 2
C/C(Cc1ccccc1)=N/NC(=O)CNC(=O)C(c1ccccc1)c1ccccc1 | x | 7 | x | -9 | x | 11* | -3
N#C/C(=C\c1cn[nH]c1-c1ccccc1Br)C(=O)O | 1 | -6 | 4 | 4 | -4 | 13* | -1
CCOC(=O)CC(NC(=O)c1ccc(C)cc1)c1ccc(C)cc1 (stereo not given) | 1 | -9 | -11 | 10 | -5 | 14* | 2
O=C(COC(=O)CCC(=O)c1ccc(Cl)cc1)NC1CC1 | 1.1 | -8 | 1 | 6 | -7 | -1 | x
CCN(CC)c1ccc(/C=N/NC(=O)c2ccco2)cc1 | 0.2 | 52* | -7 | 30 | 79* | 20* | 13*
CS(=O)(=O)Nc1cccc(C2=NN(S(C)(=O)=O)C(c3ccc4c(c3)OCO4)C2)c1 (stereo not given) | 1.1 | -5 | 5 | 11 | -6 | 13* | 6
CCOC(=O)C1CCN(S(=O)(=O)c2ccc(NC(C)=O)c(Cl)c2)CC1 | x | 9 | x | -2 | x | 11* | 1
Nc1ccc(-c2nc3ncccc3o2)c(O)c1 | x | 8 | x | x | x | x | x
O=C(OCC(=O)c1ccc(Cl)cc1Cl)c1cnccn1 | x | -5 | x | x | x | x | x
O=C(NC1CCCC1)c1cc(Cl)ccc1[N+](=O)[O-] | 1 | 1 | 8 | 15 | -4 | -1 | x
COc1cccc(NC(=O)CN(C)C(=O)c2c(C)nn(-c3ccccc3)c2Cl)c1 | x | 7 | x | x | x | x | x
COc1ccc(Nc2nc(N)nc(CSc3nccn3C)n2)cc1 | 0.8 | 8 | -8 | 18 | 22 | 12* | 1
CC(C)CNC(=S)NNC(=O)CC(C)O (stereo not given) | 1.1 | 0 | 6 | 7 | -10 | 11* | 1
CCOc1ccc(NC(=S)Nc2ccc(C)c([N+](=O)[O-])c2)cc1 | 1.1 | 2 | 0 | -10 | -6 | 14* | -2
CN1N=C(C(=O)N2CCc3c([nH]c4ccccc34)C2c2ccccc2Cl)CCC1=O (stereo not given) | 1 | -6 | 2 | -1 | -3 | 12* | 2
